# Source: PubChem (several laboratories)
# Compounds with a hit are over-represented: about 2% of the library has one in this group of screens.
# Hep lipid drop = inhibitors of hepatocyte lipid droplet formation, primary screen, imaging, high-throughput imaging, BODIPY stain. AML12 mouse hepatocytes, oleate lipid droplets. inhibition, % at 6.5 µM. 0.4% of 240,000 active;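 active = lipid droplet intensity inhibited by at least 50%, with more than 500 cells counted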
#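 Test system: AML12 mouse liver cells; schedule: overnight exposure; technique: high-content imaging of BODIPY-stained droplets and DAPI nuclei; read-out: % inhibition of corrected integrated BODIPY droplet signal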
# TNF death inh = inhibitors of TNF-alpha triggered necroptosis, primary screen, cell-based, Jurkat FADD-/-, single concentration; Jurkat FADD-/- TNF necroptosis rescue, ATP luminescence, 24 h; 0 = TNF only, 100 = no-TNF cells; activation (protection from cell death), % at 10 µM; 0.068% of 220,000 active; AID 463075, 2010;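 active = activation, meaning protection from cell death, of at least 50% relative to plate controls; inactive = activation below 50%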;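 note: necroptosis triggered by 40 ng/mL TNF-alpha added together with compound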
# RBBP9 inh = human RBBP9 inhibitors, primary screen, biochemical, fluorescence polarization, FP-Rh probe, HTS; Serine hydrolase RBBP9 (Homo sapiens), O75884; recombinant RBBP9; inhibition, % at 7.94 µM; 0.2% of 220,000 active;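 active = inhibition above the campaign mean of all tested compounds plus 3 SD, cut at about 14% in these data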;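 note: plate controls were DMSO wells with RBBP9 for no effect and wells lacking RBBP9 protein for full effect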
# Target sequence (O75884 whole entry, looked up): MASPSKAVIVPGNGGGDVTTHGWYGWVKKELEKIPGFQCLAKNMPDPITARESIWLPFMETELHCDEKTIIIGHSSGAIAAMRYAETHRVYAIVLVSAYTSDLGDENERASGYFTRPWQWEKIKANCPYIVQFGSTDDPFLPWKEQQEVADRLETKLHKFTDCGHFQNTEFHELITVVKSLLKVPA
#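 System: RBBP9 protein | Quantity: 2.5 µM RBBP9 dispensing solution, before mixing | Reagent: FP-Rh probe, 375 nM dispensing solution | Timing: Enzyme-compound preincubation 30 min, then probe labeling 45 min, 25 °C | Measured by: Fluorescence polarization | Read-out: % inhibition | Replication: One well per compound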
# PfM18AAP inh-1 = PfM18AAP inhibitors, malaria aminopeptidase, primary screen, biochemical, QFRET, recombinant enzyme; M18 aspartyl aminopeptidase (Plasmodium falciparum 3D7); H-Glu-NHMec fluorogenic cleavage; inhibition, % at 7.35 µM; 1.2% of 290,000 active;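 active = inhibition above the campaign mean inhibition over all tested compounds plus 3 SD, cut at about 28% in these data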;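 note: 0% = plate median of test compound wells and 100% = 2 mM ZnCl2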
# Tb hexokinase = Trypanosoma brucei hexokinase 1 inhibitors, primary screen, biochemical, G6PDH-coupled NADH absorbance, MLSCN library; 0.11% of 220,000 active; hexokinase 1 [Trypanosoma brucei]; AID 1430, 2008; recombinant TbHK1, G6PDH-coupled NADH A340; inhibition, % at 10 µM;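 active = inhibition of 50% or more in the single-dose primary screen; inactive = inhibition below 50%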
# zVAD death inh = inhibitors of zVAD-triggered necroptosis, primary screen, L929 cells; L929 zVAD necroptosis rescue, ATP luminescence, 24 h; with zVAD 60 µM; viability rescue, % at 10 µM; 0.38% of 220,000 active;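 active = activation, scaled between plate controls, above about 75%, limit read from the data; inactive = activation under that limit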;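 note: 0% = zVAD with DMSO and 100% = DMSO alone without zVAD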
# RBBP9 inh conf = human RBBP9 inhibitors, retest, confirmation, biochemical, fluorescence polarization, FP-Rh probe, triplicate; shares compounds with RBBP9 inh; recombinant RBBP9; inhibition, % at 7.94 µM; 36% of 410 active;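 active = inhibition above the hit cutoff derived for the primary screen, cut at about 15% in these data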;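 note: 0% = RBBP9 with DMSO and 100% = wells lacking RBBP9 protein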
# Lipid drop inh = hepatocyte lipid droplet accumulation inhibitors, confirmation, imaging, AML12 mouse hepatocytes, single concentration, high-content | inhibition, % at 5.2 µM | AID 463183, 2010 | shares compounds with Hep lipid drop | BODIPY lipid droplet imaging; droplets induced with 100 µM oleic acid | 65% of 870 active;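 active = inhibition of lipid droplet metric at least 50%, with more than 300 cells in each of four replicates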;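 note: plate controls were DMSO with oleic acid for no effect and 5 µM Triacsin-C for full effect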
# AML12 tox img = AML12 hepatocyte cytotoxicity, counter-screen for hepatic lipid droplet formation project, imaging, DAPI nuclear morphology imaging; z-score at 5 µM; AID 463200, 2010; AML12 mouse hepatocytes; active compounds read high; cells fed 100 µM oleate overnight; shares compounds with Hep lipid drop; 3% of 870 active; in the data active = z-score above about 6.3;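 note: compound exposure lasted overnight at 37 °C before fixation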
# AML12 tox ATP = AML12 hepatocyte cytotoxicity, confirmation, cytotoxicity control for hepatic lipid droplet formation project, cell-based, single concentration; shares compounds with Hep lipid drop; AML12 mouse hepatocyte viability, ATP luminescence; cells loaded with 100 µM oleic acid; cytotoxicity, % at 50 µM; 530 tested, under 10 active; AID 463219, 2010;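 active = cytotoxicity above 50% in each of four replicates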;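 note: compound exposure lasted overnight at 37 °C before the ATP read; 0% = DMSO-treated cells and 100% = wells with no cells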
# PfM18AAP inh-2 = PfM18AAP inhibitors, malaria aminopeptidase, confirmation, biochemical, QFRET, recombinant enzyme, triplicate | 28% of 2,400 active | H-Glu-NHMec fluorogenic cleavage | shares compounds with PfM18AAP inh-1 | inhibition, % at 7.35 µM;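 active = mean inhibition over replicate wells above the hit cutoff set for the earlier primary screen, cut at about 29% in these data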;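 note: 0% = median of test compound wells and 100% = 2 mM ZnCl2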
# CTSL1 confirm = cathepsin L1 inhibitors, retest, confirmation, counter-screen for PFM18AAP inhibitor project, biochemical, QFRET, triplicate. shares compounds with PfM18AAP inh-1. purified cathepsin L1, Z-Leu-Arg-MCA fluorescence. inhibition, % at 5.96 µM. 2,400 tested, under 10 active. AID 2178, 2009;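 active = average inhibition across replicates above the hit cutoff set in the earlier primary screen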;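 note: 0% = median of test compound wells and 100% = Z-Phe-Ala-diazomethylketone 1 µM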
# Target sequence (P07711 whole entry, looked up): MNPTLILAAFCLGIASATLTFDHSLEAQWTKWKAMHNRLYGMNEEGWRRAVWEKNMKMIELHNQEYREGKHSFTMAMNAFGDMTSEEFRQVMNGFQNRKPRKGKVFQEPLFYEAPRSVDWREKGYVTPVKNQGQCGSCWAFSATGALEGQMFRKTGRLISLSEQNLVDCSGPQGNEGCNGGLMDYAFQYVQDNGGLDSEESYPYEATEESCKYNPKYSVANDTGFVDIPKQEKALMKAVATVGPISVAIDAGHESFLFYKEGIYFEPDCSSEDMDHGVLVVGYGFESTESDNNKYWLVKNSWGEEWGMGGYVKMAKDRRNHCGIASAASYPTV
# Numbers without * were called inactive; . = not tested or not shown; ! = repeats disagree.
SMILES,Hep lipid drop,TNF death inh,RBBP9 inh,PfM18AAP inh-1,Tb hexokinase,zVAD death inh,RBBP9 inh conf,PfM18AAP inh-2,CTSL1 confirm,others
CCOc1ccc(CCNC(=O)COC(=O)c2cc([N+](=O)[O-])ccc2N2CCOCC2)cc1OCC,68.3*,.,.,-11.7,.,.,.,.,.,Lipid drop inh=102.6*;AML12 tox img=-0.406;AML12 tox ATP=18.3
CCN1CCN(Cc2ccc(NC(=O)c3ccc(C)c(NC(=O)C(=O)c4c[nH]c5ccccc45)c3)cc2C(F)(F)F)CC1,63.0*,-26.2,.,5.6,-16.5,62.7,.,.,.,Lipid drop inh=0.4;AML12 tox img=6.33*
CCOC(=O)N1CCN(C(=O)C(=O)NNC(=O)COc2ccc(Cl)cc2)CC1,4.8,-2.8,-2.9,9.0,-6.6,0.1,.,.,.,
O=C(O)c1ccc(NC2=Nc3cccc4cccc2c34)cc1,3.0,3.1,14.8*,-2.6,-16.1,0.8,4.6,.,.,
NC(=O)CC1Nc2cccc3cccc(c23)NC1=O (stereo unspecified),-13.9,2.3,28.8*,51.8*,-16.5,3.1,6.5,-51.7,0.9,
O=C(COC(=O)c1cc[n+]([O-])cc1)Nc1ccc(SC(F)F)cc1,-22.9,1.1,-1.5,1.1,-9.6,-0.5,.,.,.,
Cc1noc(C)c1S(=O)(=O)Nc1ccc(C(=O)N2CCC(C)CC2)cc1,3.7,1.2,18.2*,-9.1,-1.5,0.2,6.8,.,.,
Oc1ccc(O)c(-c2cnns2)c1,2.2,-11.7,17.8*,85.9*,4.9,-0.1,55.2*,89.8*,1.0,
COCCN=c1scc(-c2cccs2)n1/N=C/c1ccc(O)c(O)c1O,31.0,-9.1,35.8*,41.8*,3.5,2.1,63.4*,12.5,4.5,
Cc1c2cc(O)c(=O)cc-2oc2cc(O)c(O)cc12,-0.7,-2.6,43.4*!,29.3*,5.6,1.1,83.3*,42.0*,-0.9,
NC(=O)CC(NSc1ccccc1[N+](=O)[O-])C(=O)O (stereo unspecified),-29.6,-0.3,0.5,18.6,-8.9,-0.3,.,.,.,
CCOC(=O)c1c(C)n(C)c2cc(Br)c(O)c(O)c12,-4.9,-4.9,16.7*,51.2*,-18.8,-1.1,31.1*,52.8*,-4.7,
O=C(Cn1cc(S(=O)(=O)Cc2cccc(F)c2)c2ccccc21)N1CCOCC1,-2.8,.,.,1.2,.,.,.,.,.,
O=C(CC1C(=O)NCCN1Cc1cccc(C(F)(F)F)c1)NC1CCCCCC1 (stereo unspecified),12.8,.,.,3.5,.,.,.,.,.,
O=C(O)COc1ccccc1/C=N/NC(=O)CSc1nc2ccccc2n1Cc1ccc(Cl)cc1,16.2,1.9,-10.9,15.9,-7.7,1.2,.,.,.,
O=[N+]([O-])c1ccccc1S(=O)(=O)N1CCN(c2ccccc2)CC1,-21.4,.,.,-13.2,.,.,.,.,.,
COc1ccc(/C=N/Nc2cc(N(C)C)nc(N(C)C)n2)cc1,-7.9,0.3,-1.5,6.5,-13.6,4.2,.,.,.,
Cc1ccc(/C=N/Nc2ccccn2)s1,0.8,.,.,4.0,.,.,.,.,.,
COC(=O)C1CSc2[nH]c(=O)sc2C1c1ccc(O)c(OC)c1 (stereo unspecified),6.1,-1.6,14.4*,-3.5,-4.1,0.8,0.8,.,.,
COCc1cc(C)nc(OCC(=O)N/N=C/c2ccc(-c3cc([N+](=O)[O-])ccc3Cl)o2)c1C#N,9.5,1.1,3.0,-5.5,0.6,5.3,.,.,.,
COc1ccc(OCC(=O)OC(C)CN2CCCCC2)cc1 (stereo unspecified),-13.5,.,.,-1.2,.,.,.,.,.,
CC(=O)NC(c1ccccc1)c1c(O)ccc2ccccc12 (stereo unspecified),13.7,-1.2,15.7*,25.4,-2.3,-0.1,16.6*,.,.,
C/C(=N\OC(=O)c1ccc(Cl)cc1)c1nccs1,.,-2.7,33.8*,5.0,0.4,0.1,79.6*,.,.,
C/C(=N/OC(=O)c1ccc(C)cc1)c1cccs1,.,-5.6,16.1*,-6.9,-4.3,-0.1,18.4*,.,.,
CS(=O)(=O)N1CCN(C2CCN(Cc3ccccc3)CC2)CC1,-2.4,-0.6,-0.7,6.1,10.1,0.1,.,.,.,
Cc1onc(-c2c(F)cccc2Cl)c1C(=O)Nc1nnc(C(F)(F)F)s1,-6.3,.,.,1.1,.,.,.,.,.,
O=C(C1CCCN(Cc2ccccc2F)C1)N1CCc2ccccc2C1 (stereo unspecified),-13.0,2.5,12.9,8.9,-1.1,0.8,.,.,.,
CCN=c1scc(C)n1/N=C/c1ccc(O)c(O)c1O,.,-12.6,33.9*,46.0*,9.0,0.0,60.8*,23.8,8.1,
COc1ccc(S(=O)(=O)Nc2c(C)cccc2C)cc1-n1cnnn1,11.1,.,.,3.9,.,.,.,.,.,
Cn1c(=O)cc(C(=O)N/N=C/c2ccc(F)cc2)[nH]c1=O,-17.0,1.8,-4.1,-8.0,-40.0,0.2,.,.,.,
